# Shown are actives, neighbours in structure and some others; about 0.81% of the full set was active somewhere.
# PKD1 kinase inh – PKD1 (human) kinase inhibition; Q15139; PKD1 kinase fluorescence polarization assay; inhibition, % (concentration not given with the values); 200,000 compounds, 0.056% hits; in the data active means inhibition above about 50%
# Calpain2 inh – blocks pig calpain II enzyme activity | 220,000 compounds, 0.37% hits | AID 1236 | inhibition, % at 16 µM | purified calpain II, fluorogenic peptide substrate, 30 min;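 active means inhibition above about 50%, limit read from the data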
# Efa HMGR inh – inhibitors of class II HMG-CoA reductase from Enterococcus faecalis; 190,000 compounds, 0.41% hits; purified E. faecalis HMGR, NADPH absorbance 340 nm kinetic; inhibition, % at 10 µM;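 active means inhibition above a set limit, the median over all tested compounds plus 3 SD, cut at about 9.5% in these data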;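 further: enzyme runs in reverse so mevalonate oxidation gives rising NADPH absorbance; 0% = complete reaction with DMSO and 100% = background rate lacking mevalonate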
# Pf gametocyte – P. falciparum stage V gametocyte viability inhibition; 150,000 compounds, 0.065% hits; inhibition, % at 10.9 µM; P. falciparum stage V gametocytes, ATP luminescence, 24 h;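 active means inhibition above the mean plus 3 SD of compounds within the control limits, set per campaign, cut at about 38% in these data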;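 further: 0% = DMSO wells and 100% = medium only without gametocytes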
# DTT redox prof – compounds producing H2O2 with reducing agent – biochemical, NIH compound library profiling, artefact control for MLSCN library redox annotation, primary screen. DTT-dependent redox cycling H2O2, phenol red/HRP absorbance; 100% = 100 µM peroxide control, 0% = buffer. activation, % at 10 µM. 200,000 compounds, 0.03% hits;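 active means activation of at least 50% relative to the plate's high and low controls in the primary single-dose screen; inactive means activation below 50%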;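 further: compound incubated with DTT at 0.8 mM final as the reducing agent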
# Rad51 HR inh – blocks human Rad51 in homologous recombination; hRad51 DNA strand exchange, fluorescence dequenching; inhibition, % at 10 µM; AID 1385; Q06609; 200,000 compounds, 0.085% hits;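 active means inhibition above 40% at the single screening dose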;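 further: 0% = DMSO control wells and 100% = blanks with heterologous ssDNA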
# Target sequence (Q06609 whole entry, looked up): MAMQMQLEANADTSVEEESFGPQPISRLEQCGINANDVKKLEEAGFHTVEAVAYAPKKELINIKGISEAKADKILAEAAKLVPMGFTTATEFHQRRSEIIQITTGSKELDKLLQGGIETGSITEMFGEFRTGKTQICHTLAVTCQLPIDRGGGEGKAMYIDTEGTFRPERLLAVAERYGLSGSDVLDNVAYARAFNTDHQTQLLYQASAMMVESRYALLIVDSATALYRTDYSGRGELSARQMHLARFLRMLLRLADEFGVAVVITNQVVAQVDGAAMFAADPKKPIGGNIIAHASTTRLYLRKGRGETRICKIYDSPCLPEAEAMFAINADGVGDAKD
#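 Material: Human Rad51 nucleoprotein filaments preassembled on unlabelled ssDNA | Also added: Labelled 47-mer dsDNA for strand exchange | Dosing: Single dose, 10 µM final compound | Schedule: 30-min compound preincubation and 15-min exchange, both room temperature | Technique: Fluorescence dequenching at 485/520 nm | Measure: Percent inhibition relative to plate controls and blanks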
# PKD FP artifact – counter-screen for PKD inhibitors: fluorescence polarization interference; 85 tested, under 10 active; inhibition, % at 10 µM; AID 1315; shares compounds with PKD1 kinase inh; PKD1 FP assay interference counter-screen; call rule not given here
# DTT redox conf – redox cycling H2O2 generation, confirmed; shares compounds with DTT redox prof; DTT-dependent redox cycling H2O2, phenol red-HRP absorbance; EC50, µM; 60 compounds, 40% hits;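 active means EC50 under a set limit for hydrogen peroxide production with the reducing agent DTT present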
# Starred values were filed as active, the others as inactive; . = no result given; ! = not active in a repeat.
SMILES,PKD1 kinase inh,Calpain2 inh,Efa HMGR inh,Pf gametocyte,DTT redox prof,Rad51 HR inh,others
CC1=CC(C)C(COC(N)=O)(COC(N)=O)C(C)C1 (centres undefined),-1,-8,1,.,1,48*,
O=C1Nc2ccccc2/C1=C/c1cnc[nH]1,69*,13,-3,.,1,-1,PKD FP artifact=-24
CCCCC(CC)CNCC(O)c1ccccc1 (centres undefined),4,8,15*,3,-4,-10,
COc1ccc(C[C@@H]2c3cc(O)c(OC)cc3CCN2C)cc1O,-10,5,20*,23,0,-2,
COC1=CC(=O)[C@]2(C=C1OC)OC[C@@H]1Oc3c(ccc4c3C=CC(C)(C)O4)C(=O)[C@@H]12,.,.,.,-2,.,.,
O=P(Nc1cccc(Cl)c1)(Oc1ccccc1)Oc1ccccc1,-9,60*,0,2,-1,5,
CC(=O)N(C)CC#CCN1CCC(O)CC1,.,.,.,-3,.,9,
CCCCn1c(NS(=O)(=O)c2ccccc2)c(C(=O)OCC)c2nc3ccccc3nc21,-2,-449,0,25,167*,-13,DTT redox conf=>50
CCc1ccc(C(=O)C23CN4CN(CN(C4)C2)C3)cc1,-7,-17,12*,.,1,8,
O=c1[nH]c(N2CCN(Cc3ccc4c(c3)OCO4)CC2)nc2c1CCC2,2,31,-3,.,3,84*,
COc1cc(-n2c(=S)[nH]c3ccccc3c2=O)c(Cl)cc1Cl,10,8,8,-39,2,-1,
C[N+]1(CCC(C(N)=O)(c2ccccc2)c2ccccc2)CCCCC1,.,.,.,.,.,-2,
O=C(Nc1cccc(C(F)(F)F)c1)c1cccn(Cc2ccc3c(c2)OC(F)(F)O3)c1=O,-4,52*,1,12,0,1,
COc1cc2c(cc1OC)-c1c(OC)c(OC)c(OC)c3ccnc(c13)C2=O,50*,-18,2,.,0,4,PKD FP artifact=-18
O=C(C1CCC(=O)N1C1CCCCC1)N1CCC2(CC1)OCCO2 (centres undefined),-5,59*,-4,.,0,.,
Cc1cc2c(C(C)C)c(O)c(O)c(C=O)c2c(O)c1-c1c(C)cc2c(C(C)C)c(O)c(O)c(C=O)c2c1O,0,55*!,7,.,0,-4,
COc1ccc2[nH]c(C)c(CCN3CCC(=O)C(C)C3C)c2c1 (centres undefined),-9,60*,3,.,-1,1,
COc1ccc(C(=O)C23CN4CN(CN(C4)C2)C3)cc1,2,7,1,.,0,5,
Cc1c2ccncc2c(C)c2c1[nH]c1ccccc12,87*,7,.,.,-1,5,
COc1cc(/C=N/NP(=S)(c2ccccc2)c2ccccc2)ccc1O,3,53*,-1,14,0,-3,
CC(=O)C1=C(C)OC(N)=C(C(=O)OC(C)C)C12C(=O)Nc1ccccc12 (centres undefined),-6,26,-2,16,0,-2,
COc1cc(CC2(CCc3ccncc3)C(=O)NC(=O)NC2=O)cc(OC)c1OC,2,-5,0,-4,-1,-2,
C=C(C)[C@@]12OC3(c4ccccc4)O[C@@H]1C1[C@@H]4O[C@]4(CO)[C@@H](O)[C@]4(O)C(=O)C(C)=C[C@H]4[C@@]1(O3)[C@H](C)[C@H]2OC(=O)/C=C/C=C/c1ccccc1 (some centres undefined),.,.,.,.,.,-1,
CCN(CC)C(=O)c1ccc(NC(=O)Nc2ccccc2F)cc1,-7,5,1,42*,0,5,
CN1CC[C@@H](c2ccc(F)cc2)[C@H](COc2ccc3c(c2)OCO3)C1,.,.,.,.,.,-3,
SMILES,PKD1 kinase inh,Calpain2 inh,Efa HMGR inh,Pf gametocyte,DTT redox prof,Rad51 HR inh,others
COC(=O)C1=C(c2cc3ccccc3s2)C[C@@H]2CC[C@H]1N2C(=O)NCc1ccc(C(F)(F)F)cc1,.,.,.,2,.,3,
CC[N+](C)(CC)CCCCOc1ccc2c(c1)C(=O)c1cc(OCCCC[N+](C)(CC)CC)ccc1-2,.,0,.,-16,.,42*,
Cc1cccc(C)c1NC(=O)c1cccn(Cc2ccc3c(c2)OC(F)(F)O3)c1=O,-15,23,-5,-15,1,0,
CCCCNC(=S)N1CCn2cccc2C1c1cccnc1 (centres undefined),-3,2,11*,4,0,2,
O=C(O)[C@@H]1C[C@H]1[C@@H](NP(=O)(c1ccccc1)c1ccccc1)c1ccccc1,3,-11,21*,-15,0,-2,
COc1ccc2[nH]c(C)c(CCNCc3cc(OC)c(OC)c(OC)c3)c2c1,7,-32,-3,-1,0,-18,
COC(=O)C1=C(c2ccc(OC)c(OC)c2)C[C@@H]2CC[C@H]1N2C(=O)NCCNC(C)=O,.,.,.,-17,.,.,
c1ccc2c(c1)[nH]c1cnccc12,-3,-230,-10,.,-1,-50,
Cc1nn(Cc2ccccc2)c(C)c1C(=O)NCc1ccccc1F,-6,-7,-4,13,0,44*,
O=C(CNC1CCCCC1)N1CCC2(CC1)OCCO2,-3,-9,-8,8,-1,4,
CC(C)Oc1cc(-n2c(=S)[nH]c3ccccc3c2=O)c(Cl)cc1Cl,-3,63*,-6,-6,1,4,
Cc1nc2ccccc2c(=O)n1/N=C/c1cc(Br)cc(Br)c1O,.,.,.,9,.,.,
CCN(CC)C(=O)c1ccc(NC(=O)CCCSc2ccccc2)cc1,-7,25,1,-22,-1,-3,
CCN1C[C@@]2(COC)C3[C@@H](OC)[C@H]4[C@@H]1[C@@]3(C1C[C@H]3[C@H](OC(=O)c5ccccc5)C1[C@]4(OC(C)=O)C[C@H]3OC)[C@@H](OC)C[C@H]2O (some centres undefined),.,.,.,.,.,-4,
CC(C)Oc1cccc(NC(=O)c2cccn(Cc3ccc4c(c3)OC(F)(F)O4)c2=O)c1,-5,-14,14*,23,2,-7,
COC(=O)C1=C(c2ccc(OC)c(OC)c2)C[C@@H]2CC[C@H]1N2C(=O)NCCCOC(C)C,.,.,.,-6,.,.,
CN1CC[C@]2(c3cccc(O)c3)Cc3nc4ccccc4cc3C[C@H]2C1,.,-2,-2,.,.,6,
CC(=O)CC(=O)C1C(=O)N(C)C(=O)N(C)C1=O,1,-11,11*,-2,0,0,
COc1ccc(CNCCc2ccc(Cl)cc2)c(OC)c1OC,.,.,.,6,.,.,
COC[C@]12CN(C)C3C4[C@H](OC)[C@H]1C3([C@@H](OC)C[C@H]2O)[C@@H]1C[C@@]2(O)[C@H](OC(=O)c3ccccc3)[C@@H]1[C@]4(OC(C)=O)[C@@H](O)[C@@H]2OC,.,.,.,.,.,-1,
CN1CCN(c2ncnc3c2cnn3C)CC1,.,20,.,-20,.,-12,

# Screens deposited in PubChem by several laboratories.
